According to ChEMBL document CHEMBL3758162, “Synthesis, biological characterization and molecular modeling insights of spirochromanes as potent HDAC inhibitors” (Eur J Med Chem, 2016):

Key:
[1] = Metabolic stability in mouse liver microsomes assessed as compound remaining at 1 uM preincubated for 10 mins measured after 30 mins by LC-MS/MS analysis; type: ADME; details: for remaining at 0.5 h, 1 µM: liver microsomes, read-out: Stability
Procedure, shortened: (§1)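 Compound at 1 µM pre-incubated 10 min at 37 °C in potassium phosphate buffer pH 7.4 with 0.5 mg/mL mouse or human hepatic microsomes. Parent quantified by LC-MS/MS (ESI+, MRM, verapamil internal standard). % remaining = peak area at 30 min / area at 0 min × 100; n≥2, mean.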

CYP1A2 = molecular target: T1, CYP1A2 (Homo sapiens, UniProt P05177); test: Inhibition of human CYP1A2 using 3-cyano-7-ethoxycoumarin as substrate at 10 uM after 15 mins by fluorimetric analysis; type: ADME; details: probe 3-cyano-7-ethoxycoumarin
T1 sequence (P05177 whole entry): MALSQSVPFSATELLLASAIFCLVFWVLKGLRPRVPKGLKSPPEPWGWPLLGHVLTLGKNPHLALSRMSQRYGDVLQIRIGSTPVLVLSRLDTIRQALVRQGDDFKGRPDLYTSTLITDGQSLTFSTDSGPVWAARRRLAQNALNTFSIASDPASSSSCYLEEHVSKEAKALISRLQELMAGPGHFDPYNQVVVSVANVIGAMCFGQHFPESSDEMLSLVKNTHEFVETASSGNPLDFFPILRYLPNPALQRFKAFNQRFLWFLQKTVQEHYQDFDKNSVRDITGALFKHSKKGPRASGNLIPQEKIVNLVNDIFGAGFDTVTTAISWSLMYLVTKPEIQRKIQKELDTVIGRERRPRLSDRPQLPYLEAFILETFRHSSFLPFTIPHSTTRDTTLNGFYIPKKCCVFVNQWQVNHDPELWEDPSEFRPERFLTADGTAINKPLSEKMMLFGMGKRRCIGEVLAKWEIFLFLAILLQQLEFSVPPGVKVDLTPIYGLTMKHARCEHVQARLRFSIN
Procedure, shortened: (§2)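 Test compounds at 10 µM in potassium phosphate buffer pH 7.4 with NADPH regenerating system (final 1.3 mM NADP⁺, 3.3 mM glucose 6-phosphate, 0.4 U/ml G6PDH); reaction started at 37 °C by adding Supersomes isoenzyme plus substrate. Enzyme and substrate amounts: CYP1A2 0.5 pmol, 5 µM CEC; CYP2C19 0.5 pmol, 25 µM CEC; CYP3A4 1 pmol, 50 µM BFC; CYP2D6 1.5 pmol, 1.5 µM AMMC. Stopped with acetonitrile/Tris base; fluorescence read; % inhibition versus enzyme without inhibitor; n≥2, mean.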

Histone deacetylase 3 [2] = molecular target: T2, Histone deacetylase 3 (Homo sapiens, UniProt O15379); test: Inhibition of recombinant human HDAC3 after 15 mins by fluorescence assay
T2 sequence (O15379 whole entry): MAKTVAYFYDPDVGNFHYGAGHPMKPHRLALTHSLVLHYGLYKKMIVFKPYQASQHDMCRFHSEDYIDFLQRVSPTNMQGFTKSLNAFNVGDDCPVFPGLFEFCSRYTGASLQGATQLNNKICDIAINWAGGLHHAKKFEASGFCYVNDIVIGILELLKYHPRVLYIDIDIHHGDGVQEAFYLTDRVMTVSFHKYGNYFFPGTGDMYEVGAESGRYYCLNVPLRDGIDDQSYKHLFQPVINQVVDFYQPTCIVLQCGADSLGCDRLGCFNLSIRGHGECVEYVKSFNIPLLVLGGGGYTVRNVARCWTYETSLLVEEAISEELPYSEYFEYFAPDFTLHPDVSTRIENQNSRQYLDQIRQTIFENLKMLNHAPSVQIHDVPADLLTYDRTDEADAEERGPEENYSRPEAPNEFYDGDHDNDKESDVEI
Procedure, shortened: (§3)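 Recombinant human HDAC2, 3 or 6 (20, 6 and […] respectively) diluted in assay buffer with inhibitor and 25 µM fluorogenic acetyl-lysine substrate; 15 min at room temperature, then developer 10 min; fluorescence read. Concentration–inhibition data fitted by non-linear regression to give IC50; replicates n≥2, mean shown.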

CYP2C19 = CYP2C19 (Homo sapiens, UniProt P33261); test: Inhibition of human CYP2C19 using 3-cyano-7-ethoxycoumarin as substrate at 10 uM after 30 mins by fluorimetric analysis; type: ADME; details: probe 3-cyano-7-ethoxycoumarin; procedure, shortened: as §2
Sequence of CYP2C19 (P33261 whole entry): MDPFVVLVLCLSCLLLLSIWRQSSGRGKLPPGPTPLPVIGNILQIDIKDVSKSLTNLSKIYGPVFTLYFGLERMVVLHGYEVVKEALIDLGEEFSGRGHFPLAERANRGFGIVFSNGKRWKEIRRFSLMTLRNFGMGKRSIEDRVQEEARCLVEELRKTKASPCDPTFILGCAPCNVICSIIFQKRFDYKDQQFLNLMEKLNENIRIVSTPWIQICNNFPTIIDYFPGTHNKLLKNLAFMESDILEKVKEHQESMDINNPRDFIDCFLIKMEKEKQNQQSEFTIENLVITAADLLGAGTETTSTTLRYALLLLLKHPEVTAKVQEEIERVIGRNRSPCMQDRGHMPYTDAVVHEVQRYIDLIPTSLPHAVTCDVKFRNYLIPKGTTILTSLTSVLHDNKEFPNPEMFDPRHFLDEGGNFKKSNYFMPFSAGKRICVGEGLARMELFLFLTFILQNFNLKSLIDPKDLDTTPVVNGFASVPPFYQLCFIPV

Histone deacetylase 2 [3] = molecular target: T3, Histone deacetylase 2 (Homo sapiens, UniProt Q92769); test: Inhibition of recombinant human HDAC2 after 15 mins by fluorescence assay; procedure, shortened: as §3
T3 sequence (Q92769 whole entry): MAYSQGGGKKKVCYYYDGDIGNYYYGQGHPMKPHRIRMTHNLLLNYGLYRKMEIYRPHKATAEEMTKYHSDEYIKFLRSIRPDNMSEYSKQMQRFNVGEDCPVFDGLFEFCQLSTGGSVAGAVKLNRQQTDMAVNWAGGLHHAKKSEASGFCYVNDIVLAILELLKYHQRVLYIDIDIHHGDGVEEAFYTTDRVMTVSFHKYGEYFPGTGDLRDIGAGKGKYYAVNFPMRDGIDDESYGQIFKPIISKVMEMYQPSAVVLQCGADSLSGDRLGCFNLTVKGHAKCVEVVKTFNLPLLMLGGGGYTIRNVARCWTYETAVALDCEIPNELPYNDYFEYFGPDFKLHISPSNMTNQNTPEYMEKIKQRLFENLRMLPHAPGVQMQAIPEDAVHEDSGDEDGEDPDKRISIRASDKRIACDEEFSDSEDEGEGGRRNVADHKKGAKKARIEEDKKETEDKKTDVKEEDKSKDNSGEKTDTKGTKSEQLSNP

[4] = (§4) Metabolic stability in human liver microsomes assessed as compound remaining at 1 uM preincubated for 10 mins measured after 30 mins by LC-MS/MS analysis; type: ADME; details: liver microsomes, read-out: Stability; procedure, shortened: as §1
CYP3A4 = CYP3A4 (Homo sapiens, UniProt P08684); test: Inhibition of human CYP3A4 using 7-benzyloxy-4-(trifluoromethyl)-coumarin as substrate at 10 uM after 30 mins by fluorimetric analysis; type: ADME; details: probe 7-benzyloxy-4-(trifluoromethyl)-coumarin; procedure, shortened: as §2
Sequence of CYP3A4 (P08684 whole entry): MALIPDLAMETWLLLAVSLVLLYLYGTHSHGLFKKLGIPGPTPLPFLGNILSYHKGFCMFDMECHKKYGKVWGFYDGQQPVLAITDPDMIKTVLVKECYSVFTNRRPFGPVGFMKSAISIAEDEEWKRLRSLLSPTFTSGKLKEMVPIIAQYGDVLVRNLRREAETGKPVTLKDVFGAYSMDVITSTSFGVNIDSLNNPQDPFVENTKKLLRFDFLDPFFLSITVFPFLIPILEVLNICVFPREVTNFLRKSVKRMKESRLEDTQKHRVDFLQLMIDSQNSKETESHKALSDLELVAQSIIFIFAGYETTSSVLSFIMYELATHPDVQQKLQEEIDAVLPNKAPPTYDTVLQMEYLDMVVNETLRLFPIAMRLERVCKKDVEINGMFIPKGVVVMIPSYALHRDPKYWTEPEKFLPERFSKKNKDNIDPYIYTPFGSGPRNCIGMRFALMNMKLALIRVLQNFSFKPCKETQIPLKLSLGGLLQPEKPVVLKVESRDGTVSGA

CYP2D6 = CYP2D6 (Homo sapiens, UniProt P10635); test: Inhibition of human CYP2D6 using 3-[2-(N,N-diethyl-N-methylamino)ethyl]-7-methoxy-4-methylcoumarin as substrate at 10 uM after 30 mins by fluorimetric analysis; type: ADME; procedure, shortened: as §2
Sequence of CYP2D6 (P10635 whole entry): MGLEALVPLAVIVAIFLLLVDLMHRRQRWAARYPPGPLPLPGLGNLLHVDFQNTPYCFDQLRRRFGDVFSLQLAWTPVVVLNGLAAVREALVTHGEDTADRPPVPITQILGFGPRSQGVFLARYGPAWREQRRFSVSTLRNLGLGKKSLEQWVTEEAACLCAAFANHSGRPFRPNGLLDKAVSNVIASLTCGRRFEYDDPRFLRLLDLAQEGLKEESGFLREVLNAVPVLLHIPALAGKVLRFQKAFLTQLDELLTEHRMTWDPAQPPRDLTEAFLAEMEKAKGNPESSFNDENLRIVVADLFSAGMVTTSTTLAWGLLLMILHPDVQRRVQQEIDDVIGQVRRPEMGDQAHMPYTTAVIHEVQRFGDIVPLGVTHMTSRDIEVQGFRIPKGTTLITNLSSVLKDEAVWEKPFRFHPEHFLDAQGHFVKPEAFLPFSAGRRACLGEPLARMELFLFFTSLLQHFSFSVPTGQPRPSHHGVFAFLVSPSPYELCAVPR

[5] = molecular target: T4, Protein deacetylase HDAC6 (Homo sapiens, UniProt Q9UBN7); test: Inhibition of recombinant human HDAC6 after 15 mins by fluorescence assay; procedure, shortened: as §3
T4 sequence (Q9UBN7 whole entry): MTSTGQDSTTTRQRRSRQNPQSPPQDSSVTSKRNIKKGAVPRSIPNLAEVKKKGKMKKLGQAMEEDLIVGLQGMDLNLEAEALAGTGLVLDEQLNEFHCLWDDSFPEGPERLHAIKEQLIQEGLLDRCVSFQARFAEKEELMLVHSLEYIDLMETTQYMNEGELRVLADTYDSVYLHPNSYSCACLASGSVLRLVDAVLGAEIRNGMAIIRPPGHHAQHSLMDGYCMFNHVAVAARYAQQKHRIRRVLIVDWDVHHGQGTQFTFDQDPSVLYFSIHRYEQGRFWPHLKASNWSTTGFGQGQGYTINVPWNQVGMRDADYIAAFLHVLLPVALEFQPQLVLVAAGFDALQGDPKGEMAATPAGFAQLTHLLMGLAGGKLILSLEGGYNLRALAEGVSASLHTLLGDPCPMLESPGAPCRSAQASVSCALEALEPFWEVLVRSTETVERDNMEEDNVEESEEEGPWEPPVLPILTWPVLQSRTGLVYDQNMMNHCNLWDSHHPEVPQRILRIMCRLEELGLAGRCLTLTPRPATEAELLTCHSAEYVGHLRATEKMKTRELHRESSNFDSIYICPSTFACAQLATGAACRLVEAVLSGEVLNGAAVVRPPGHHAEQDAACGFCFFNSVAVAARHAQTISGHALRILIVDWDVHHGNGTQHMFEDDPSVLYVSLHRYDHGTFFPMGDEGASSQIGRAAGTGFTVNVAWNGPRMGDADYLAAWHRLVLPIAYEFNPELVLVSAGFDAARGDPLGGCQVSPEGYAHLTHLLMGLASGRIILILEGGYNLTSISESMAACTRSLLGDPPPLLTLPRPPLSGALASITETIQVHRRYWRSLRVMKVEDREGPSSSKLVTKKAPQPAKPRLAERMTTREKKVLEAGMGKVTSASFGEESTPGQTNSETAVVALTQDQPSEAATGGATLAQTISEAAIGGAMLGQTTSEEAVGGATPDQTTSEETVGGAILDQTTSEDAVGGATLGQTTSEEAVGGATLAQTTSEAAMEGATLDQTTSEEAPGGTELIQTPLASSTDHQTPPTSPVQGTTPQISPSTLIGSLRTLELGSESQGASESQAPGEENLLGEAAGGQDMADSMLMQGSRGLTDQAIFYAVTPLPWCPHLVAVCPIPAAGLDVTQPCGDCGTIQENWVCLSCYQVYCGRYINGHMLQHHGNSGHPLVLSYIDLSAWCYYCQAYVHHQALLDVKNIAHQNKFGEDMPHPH

[6] = Solubility of the compound at pH 4.5; type: physicochemical; details: buffer
[7] = Antiproliferative activity against human HCT116 cells assessed as cell viability after 72 hrs by CellTitre-Glo luminescent assay; type: functional, cell-based, HCT-116
K562 = test: Antiproliferative activity against human K562 cells assessed as cell viability after 72 hrs by CellTitre-Glo luminescent assay; type: functional, cell-based
Histone deacetylase = test: Inhibition of HDAC in human HeLa cells nuclear extract using Fluor de lys as substrate after 15 mins by fluorometric analysis; type: cell-based
A549 = test: Antiproliferative activity against human A549 cells assessed as cell viability after 72 hrs by CellTitre-Glo luminescent assay; type: functional, cell-based
Histone deacetylase 2 [8] = molecular target: T3, Histone deacetylase 2; test: Inhibition of HDAC2 (unknown origin)
[9] = molecular target: T4, Protein deacetylase HDAC6; test: Inhibition of HDAC6 (unknown origin)
Histone deacetylase 3 [10] = molecular target: T2, Histone deacetylase 3; test: Inhibition of HDAC3 (unknown origin)
Liver microsome = test: as §4; type: ADME; details: microsomes, 0.5 h, 1 µM; procedure, shortened: as §1

Row | SMILES | remaining at 0.5 h, 1 µM [1] [%] | inhibition at 0.25 h, 10 µM (CYP1A2) [%] | inhibition at 0.5 h, 10 µM (CYP2C19) [%] | remaining at 0.5 h, 1 µM [4] [%] | inhibition at 0.5 h, 10 µM (CYP3A4) [%] | inhibition at 0.5 h, 10 µM (CYP2D6) [%] | solubility [6] [µM] | IC50 ([7]; Homo sapiens, HCT-116, 72 h) [nM] | IC50 (K562; Homo sapiens, K562, 72 h) [nM] | IC50 (Histone deacetylase) [nM] | IC50 (A549; Homo sapiens, A549, 72 h) [nM] | other results
1 | O=C(/C=C/c1ccc2c(c1)C(=O)CC1(CCN(Cc3ccc(F)cc3)CC1)O2)NO | 47 | 5 | 61 | 63 | 34 | 43 | – | – | – | – | – | IC50 (Histone deacetylase 3 [2]): 92 nM; IC50 (Histone deacetylase 2 [3]): 320 nM
2 | O=C(/C=C/c1ccc2c(c1)C(=O)CC1(CCN(CCc3ccccc3)CC1)O2)NO | 57 | 13 | 42 | 66 | 40 | 41 | – | – | – | – | – | IC50 [5]: 138 nM; IC50 (Histone deacetylase 2 [3]): 199 nM
3 | O=C(/C=C/c1ccc2c(c1)C(=O)CC1(CN(Cc3ccccc3)C1)O2)NO | 44 | 5 | 40 | 44 | 53 | 64 | > 500 | 76 | 175 | 67 | 245 | –
4 | Cn1cc(CN2CC3(CC(=O)c4cc(/C=C/C(=O)NO)ccc4O3)C2)c2ccccc21 | 27 | 8 | 68 | 51 | 84 | 74 | > 500 | 78 | 46 | 62 | 242 | –
5 | CN1CCCC2(CC(=O)c3cc(/C=C/C(=O)NO)ccc3O2)C1 (racemic) | 72 | 5 | 12 | 42 | 51 | 14 | > 500 | 63 | 56 | 237 | 103 | –
6 | O=C(/C=C/c1ccc2c(c1)C(=O)CC1(CCCN(CCc3ccccc3)CC1)O2)NO (racemic) | 39 | 5 | 81 | 27 | 41 | 52 | > 500 | 62 | 188 | 56 | 184 | –
7 | O=C(/C=C/c1ccc2c(c1)C(=O)CC1(CCN(Cc3ccccc3)C1)O2)NO (racemic) | 27 | 5 | 39 | – | 69 | 70 | > 500 | 72 | – | 52 | 389 | IC50 (Histone deacetylase 2 [8]): 82 nM; IC50 [9]: 123 nM; IC50 (Histone deacetylase 3 [10]): 28 nM; IC50 (K562; k562): 271 nM; Stability (Liver microsome): 24%
8 | CN1CCCC2(CC1)CC(=O)c1cc(/C=C/C(=O)NO)ccc1O2 (racemic) | 62 | 5 | 9 | 79 | 12 | 5 | > 500 | 98 | 329 | 114 | 534 | –
9 | O=C(/C=C/c1ccc2c(c1)C(=O)CC1(CCN(CCc3ccccc3)C1)O2)NO (racemic) | 31 | 5 | 59 | 31 | 64 | 41 | > 500 | 43 | 102 | 27 | 272 | –
10 | O=C(/C=C/c1ccc2c(c1)C(=O)CC1(CCCN(Cc3ccccc3)CC1)O2)NO (racemic) | 25 | – | – | 19 | – | – | – | 47 | 162 | 73 | 371 | IC50 (Histone deacetylase 2 [8]): 72 nM; IC50 [9]: 151 nM; IC50 (Histone deacetylase 3 [10]): 30 nM
11 | O=C(/C=C/c1ccc2c(c1)C(=O)CC1(CCN(Cc3ccccc3)C1)O2)NO (single isomer, unassigned; (-)) | – | – | – | – | – | – | – | – | – | 26 | – | Stability ([1]; microsomes, 0.5 h, 1 µM): 19%; IC50 ([7]; hct-116): 66 nM; IC50 (K562; k562): 119 nM; Stability (Liver microsome): 23%; IC50 (A549; a549): 332 nM
12 | O=C(/C=C/c1ccc2c(c1)C(=O)CC1(CCN(Cc3ccccc3)C1)O2)NO (stereo in doubt; 32j) | – | – | – | – | – | – | – | – | – | 37 | – | IC50 ([7]; hct-116): 71 nM; IC50 (K562; k562): 130 nM; Stability (Liver microsome): 11%; IC50 (A549; a549): 303 nM
13 | O=C(CCCCCCC(=O)Nc1ccccc1)NO [VORINOSTAT] | 82 | 25 | 69 | 93 | 35 | 25 | – | – | – | – | – | –
